System: A-431
Assay: Antiproliferative activity against human A431 cells after 48 hrs by MTT assay
Type: functional, cell-based
Conditions: A-431, 48 h
Summary of the method: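 Cells in complete medium seeded into 96-well plates, preincubated 24 h at 37 °C, 5% CO₂ before cytotoxicity assessment; absorbance read at 570 nm on plate reader.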

In the case of `O=c1[nH]cc(F)c(=O)[nH]1` [FLUOROURACIL], the IC50 is reported as 18 nM.

From ChEMBL document CHEMBL1154155, “Novel 2,4,5-trisubstituted oxazole derivatives: synthesis and antiproliferative activity” (Eur J Med Chem, 2009)
